For one assay, the system named is MT4. Description: Cytotoxic concentration required to inhibit MT-4 cell proliferation by 50%. Type of assay: functional. Particulars: Homo sapiens. An outline of the steps:
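Mock-infected MT-4 cells (3 × 10⁵/mL) incubated with compound dilutions; CC₅₀ is the concentration that reduces the number of viable MT-4 cells by 50%.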

The subject of assay [1] is Human immunodeficiency virus 2. Description: Effective concentration required to inhibit HIV-2 induced cytopathicity in CEM cell culture by 50%. Type of assay: functional, organism-based. To be noted: Human immunodeficiency virus 2, CCRF-CEM. An outline of the steps:
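CEM cells at 4 × 10⁵/mL infected with HIV-1 or HIV-2 at ~100 CCID₅₀ per mL, mixed 1:1 with compound dilutions. Giant cell formation scored microscopically after 4 days. EC₅₀ is the concentration inhibiting virus-induced cytopathicity by 50%.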
In general terms: Damage to the host cells serves as the signal in cytopathic effect assays.

Assay [2] concerns Human immunodeficiency virus 2. Description: Effective concentration required to inhibit HIV-2 induced cytopathicity in MT-4 cell culture by 50%. Type of assay: functional, organism-based. Particulars: Human immunodeficiency virus 2, MT4. An outline of the steps: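 MT-4 cells at 3 × 10⁵/mL infected with HIV-1 or HIV-2 at ~100 CCID₅₀ per mL, mixed 1:1 with compound dilutions. Cytopathicity read by trypan blue dye exclusion after 5 days. EC₅₀ is the concentration giving 50% protection against the virus-induced loss of cell viability.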

A further assay relates to CCRF-CEM. Description: Cytostatic concentration required to inhibit CEM cell proliferation by 50%. Type of assay: functional. To be noted: Homo sapiens. An outline of the steps:
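CEM cells (4 × 10⁵/mL) exposed to compound dilutions without virus; CC₅₀ is the concentration that inhibits CEM cell proliferation by 50%.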

Assay [3] can be described thus: Effective concentration required to inhibit HIV-1 induced cytopathicity in MT-4 cell culture by 50%. To be noted: mt4.

The CC50 is the concentration giving 50% cytotoxicity. A higher CC50 goes with better tolerance by the cells. In general, EC50 refers to the concentration that produces a half-maximal response. High values mean a less potent agent, low ones a more potent agent. In the case of `Cc1cn([C@@H]2O[C@H](CO[Si](C)(C)C(C)(C)C)[C@@]3(OS(=O)(=O)C=C3N)[C@H]2O[Si](C)(C)C(C)(C)C)c(=O)n(C)c1=O`, the midpoint of cytotoxicity with MT4, the CC50, lay at 230 µM. The concentration giving a half-maximal response (EC50) in assay [1] and in assay [2] was over 250 µM each time.

As to `Cc1cn([C@@H]2O[C@H](CO[Si](C)(C)C(C)(C)C)[C@@]3(OS(=O)(=O)C(c4ccccc4)=C3N)[C@H]2O[Si](C)(C)C(C)(C)C)c(=O)n(C)c1=O`, the figures for the cytotoxic concentration (CC50) in the assay with CCRF-CEM and in the assay on MT4 were 65 µM and 24 µM, respectively. Also, the EC50 in assay [2] is over 50 µM.

As to `Cc1cn([C@@H]2O[C@H](CO[Si](C)(C)C(C)(C)C)[C@@]3(OS(=O)(=O)C(CC(N)=O)=C3NCC(N)=O)[C@H]2O[Si](C)(C)C(C)(C)C)c(=O)n(C)c1=O`, the cytotoxic concentration (CC50) in the assay with CCRF-CEM is 3.9 µM; in the assay on MT4, 3.2 µM. Also, the EC50 in assay [1] and in assay [2] was over 2 µM in each case.

As to `C=CCC1=C(N)[C@@]2(OS1(=O)=O)[C@@H](CO[Si](C)(C)C(C)(C)C)O[C@@H](n1cc(C)c(=O)n(C)c1=O)[C@@H]2O[Si](C)(C)C(C)(C)C`, the cytotoxic concentration (CC50) was 45 µM in the assay with CCRF-CEM and 82 µM with MT4. Further, the half-maximal effective concentration (EC50) in assay [1] and in assay [2] was over 50 µM throughout.

With `CC1=C(N)[C@@]2(OS1(=O)=O)[C@@H](CO[Si](C)(C)C(C)(C)C)O[C@@H](n1cc(C)c(=O)n(C)c1=O)[C@@H]2O[Si](C)(C)C(C)(C)C`, the 50% cytotoxic concentration (CC50) was 10 µM in the assay on CCRF-CEM and over 250 µM with MT4. In addition, the EC50 was over 50 µM in assay [1] and over 250 µM in assay [2].

Turning to `CNC1=C(C)S(=O)(=O)O[C@@]12[C@@H](CO[Si](C)(C)C(C)(C)C)O[C@@H](n1cc(C)c(=O)n(C)c1=O)[C@@H]2O[Si](C)(C)C(C)(C)C`, the half-maximal cytotoxic concentration (CC50) was 234 µM in the assay on CCRF-CEM and over 250 µM in the assay with MT4. The concentration for a half-maximal effect (EC50) in assay [1] and in assay [2] was over 250 µM each time.

Take `Cc1cn([C@@H]2O[C@H](CO[Si](C)(C)C(C)(C)C)[C@@]3(OS(=O)(=O)C(c4ccsc4)=C3N)[C@H]2O[Si](C)(C)C(C)(C)C)c(=O)n(C)c1=O`: the values for the CC50 in the assay on CCRF-CEM and in the assay on MT4 were 33 µM and 3.9 µM, respectively. Besides, the EC50 in assay [1] and in assay [2] was over 2 µM throughout.

With `COC(=O)/C=C/C1=C(N)[C@@]2(OS1(=O)=O)[C@@H](CO[Si](C)(C)C(C)(C)C)O[C@@H](n1cc(C)c(=O)n(C)c1=O)[C@@H]2O[Si](C)(C)C(C)(C)C`, the half-maximal cytotoxic concentration (CC50) with CCRF-CEM turned out to be 37 µM; with MT4, 55 µM. Also, the concentration giving a half-maximal response (EC50) was over 2 µM in assay [1] and over 10 µM in assay [2].

With `C=CC1=C(N)[C@@]2(OS1(=O)=O)[C@@H](CO)O[C@@H](n1cc(C)c(=O)[nH]c1=O)[C@@H]2O[Si](C)(C)C(C)(C)C`, the CC50 in the assay on CCRF-CEM is 76 µM; in the assay on MT4, 47 µM. The concentration giving a half-maximal response (EC50) in assay [1] and in assay [2] was over 50 µM in each case.

Take `Cc1cn([C@@H]2O[C@H](CO[Si](C)(C)C(C)(C)C)[C@@]3(OS(=O)(=O)C(Br)=C3N)[C@H]2O[Si](C)(C)C(C)(C)C)c(=O)[nH]c1=O`: the figures for the CC50 in the assay on CCRF-CEM and with MT4 were 17 µM and 18 µM, respectively. For the same compound, the EC50 in assay [1] and in assay [2] was over 10 µM in each case.

For `C=CC1=C(N)[C@@]2(OS1(=O)=O)[C@@H](CO[Si](C)(C)C(C)(C)C)O[C@@H](n1cc(C)c(=O)[nH]c1=O)[C@@H]2O[Si](C)(C)C(C)(C)C`, the cytotoxic concentration (CC50) in the assay on CCRF-CEM stood at 36 µM; in the assay on MT4, 24 µM. The EC50 in assay [1] stood at 4 µM; in assay [2], 3.3 µM.

Take `CC#CC1=C(N)[C@@]2(OS1(=O)=O)[C@@H](CO[Si](C)(C)C(C)(C)C)O[C@@H](n1cc(C)c(=O)n(C)c1=O)[C@@H]2O[Si](C)(C)C(C)(C)C`: the CC50 was 5 µM in the assay on CCRF-CEM and 3.3 µM with MT4. The EC50 in assay [1] and in assay [2] was over 2 µM in each case.

Consider `Cc1cn([C@@H]2O[C@H](CO[Si](C)(C)C(C)(C)C)[C@@]3(OS(=O)(=O)C(/C=C/CO)=C3N)[C@H]2O[Si](C)(C)C(C)(C)C)c(=O)n(C)c1=O`, for which the CC50 in the assay on CCRF-CEM turned out to be 18 µM; in the assay on MT4, 13 µM. For the same compound, the 50% effective concentration (EC50) was 5.7 µM in assay [1] and over 10 µM in assay [2].

As to `CCOC(=O)/C=C/C1=C(N)[C@@]2(OS1(=O)=O)[C@@H](CO[Si](C)(C)C(C)(C)C)O[C@@H](n1cc(C)c(=O)[nH]c1=O)[C@@H]2O[Si](C)(C)C(C)(C)C`, the CC50 amounted to 174 µM in the assay on CCRF-CEM and 40 µM in the assay on MT4. The half-maximal effective concentration (EC50) was over 10 µM in assay [1] and over 50 µM in assay [2].

Take `C=CCNC1=CS(=O)(=O)O[C@@]12[C@@H](CO[Si](C)(C)C(C)(C)C)O[C@@H](n1cc(C)c(=O)n(C)c1=O)[C@@H]2O[Si](C)(C)C(C)(C)C`: the CC50 in the assay on CCRF-CEM was 126 µM; in the assay with MT4, 25 µM. Besides, the concentration giving a half-maximal response (EC50) in assay [1] and in assay [2] was over 50 µM each time.

For the compound `COC(=O)/C=C/C1=C(N)[C@@]2(OS1(=O)=O)[C@@H](CO[Si](C)(C)C(C)(C)C)O[C@@H](n1cc(C)c(=O)[nH]c1=O)[C@@H]2O[Si](C)(C)C(C)(C)C`, the CC50 is 39 µM in the assay on CCRF-CEM and 29 µM in the assay on MT4. In addition, the EC50 in assay [1] came to 7.3 µM; in assay [2] it was 9.9 µM.

With `Cc1cn([C@@H]2O[C@H](CO[Si](C)(C)C(C)(C)C)[C@@]3(OS(=O)(=O)C(/C=C/CO)=C3N)[C@H]2O[Si](C)(C)C(C)(C)C)c(=O)[nH]c1=O`, the 50% cytotoxic concentration (CC50) with CCRF-CEM amounted to 18 µM; in the assay with MT4 it was 17 µM. Further, the concentration giving a half-maximal response (EC50) in assay [1] is 1.2 µM; in assay [2], 5.4 µM.

As for `Cc1cn([C@@H]2O[C@H](CO[Si](C)(C)C(C)(C)C)[C@@]3(OS(=O)(=O)C(c4ccccc4)=C3N)[C@H]2O[Si](C)(C)C(C)(C)C)c(=O)[nH]c1=O`, the CC50 in the assay on CCRF-CEM was found to be 37 µM; with MT4, 55 µM. For the same compound, the concentration for a half-maximal effect (EC50) is over 2 µM in assay [1] and over 50 µM in assay [2].

As to `Cc1cn([C@@H]2O[C@H](CO[Si](C)(C)C(C)(C)C)C3(OS(=O)(=O)C=C3N)[C@H]2O[Si](C)(C)C(C)(C)C)c(=O)[nH]c1=O` (stereo partly specified), the 50% effective concentration (EC50) in assay [3] is 0.06 µM; in assay [1], over 10 µM; in assay [2], over 10 µM. Besides, half-maximal cytotoxicity in the assay with MT4 (CC50) was put at 12 µM.

As to `Cc1cn([C@@H]2O[C@H](CO[Si](C)(C)C(C)(C)C)[C@@]3(OS(=O)(=O)C(I)=C3N)[C@H]2O[Si](C)(C)C(C)(C)C)c(=O)n(C)c1=O`, the half-maximal cytotoxic concentration (CC50) in the assay with CCRF-CEM was found to be 5.6 µM; in the assay on MT4 it was 3.9 µM. Further, the EC50 in assay [1] is over 2 µM; in assay [2], over 10 µM.

Consider `Cc1cn([C@@H]2O[C@H](CO[Si](C)(C)C(C)(C)C)[C@@]3(OS(=O)(=O)C(Cl)=C3N)[C@H]2O[Si](C)(C)C(C)(C)C)c(=O)[nH]c1=O`, for which the CC50 in the assay with CCRF-CEM came to 7 µM; in the assay on MT4, 5.4 µM. Also, the concentration giving a half-maximal response (EC50) in assay [1] and in assay [2] was over 10 µM in each case.

On to `Cc1cn([C@@H]2O[C@H](CO[Si](C)(C)C(C)(C)C)[C@@]3(OS(=O)(=O)C(I)=C3N)[C@H]2O[Si](C)(C)C(C)(C)C)c(=O)[nH]c1=O`, for which the half-maximal cytotoxic concentration (CC50) turned out to be 4 µM in the assay on CCRF-CEM and 4.3 µM in the assay on MT4. In addition, the EC50 in assay [1] and in assay [2] was over 2 µM each time.

The values are drawn from ChEMBL document CHEMBL1135765, “Synthesis of 3' '-substituted TSAO derivatives with anti-HIV-1 and anti-HIV-2 activity through an efficient palladium-catalyzed cross-coupling approach” (J Med Chem, 2002).
